# Measured values as given in ChEMBL document CHEMBL1949570, “Quinoline- and isoquinoline-sulfonamide derivatives of LCAP as potent CNS multi-receptor-5-HT1A/5-HT2A/5-HT7 and D2/D3/D4-agents: the synthesis and pharmacological evaluation” (Bioorg Med Chem, 2012).
# The source made the active and inactive calls. The rule behind the calls is not given here.
# Legend:
# [1] = target: 5-hydroxytryptamine receptor 2A (Rattus norvegicus, UniProt P14842); assay: Displacement of [3H]Ketanserin from rat cortex 5-HT2A receptor by liquid scintillation counter
# In short: (§1)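 Competition binding. 5-HT1A: rat hippocampus, [3H]-8-OH-DPAT. 5-HT2A: rat cortex, [3H]-ketanserin. D2: rat striatum, [3H]-spiperone. 5-HT6: human receptor stably in HEK293, [3H]-LSD. 5-HT7: human receptor stably in HEK293, [3H]-5-CT. Vacuum filtration on GF/B filters, ice-cold washes, scintillation counting.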
# Rattus norvegicus [2] = assay: Anxiolytic activity in Wistar rat assessed as increase in open arm entries at 5 mg/kg after 5 mins by plus-maze test (reference value: 26.3 +/- 2.1 %); assay type: functional
# Rattus norvegicus [3] = assay: Anxiolytic activity in Wistar rat assessed as increase in open arm entries at 2.5 mg/kg after 5 mins by plus-maze test (reference value: 26.3 +/- 2.1 %); assay type: functional
# Rattus norvegicus [4] = assay: Anxiolytic activity in Wistar rat assessed as increase in open arm entries at 1.25 mg/kg after 5 mins by plus-maze test (reference value: 26.3 +/- 2.1 %); assay type: functional
# Rattus norvegicus [5] = assay: Anxiolytic activity in Wistar rat assessed as increase in time spent in open arms at 5 mg/kg after 5 mins by plus-maze test (reference value: 13 +/- 2.3 %); assay type: functional
# Rattus norvegicus [6] = assay: Anxiolytic activity in Wistar rat assessed as increase in time spent in open arms at 2.5 mg/kg after 5 mins by plus-maze test (reference value: 13 +/- 2.3 %); assay type: functional
# Rattus norvegicus [7] = assay: Anxiolytic activity in Wistar rat assessed as increase in time spent in open arms at 1.25 mg/kg after 5 mins by plus-maze test (reference value: 13 +/- 2.3 %); assay type: functional
# [8] = target: T1, 5-hydroxytryptamine receptor 1A (Rattus norvegicus, UniProt P19327); assay: Displacement of [3H]8-OH-DPAT from rat hippocampus 5-HT1A receptor by liquid scintillation counter; assay type: tissue-based; in short: as §1
# T1 sequence (P19327 whole entry): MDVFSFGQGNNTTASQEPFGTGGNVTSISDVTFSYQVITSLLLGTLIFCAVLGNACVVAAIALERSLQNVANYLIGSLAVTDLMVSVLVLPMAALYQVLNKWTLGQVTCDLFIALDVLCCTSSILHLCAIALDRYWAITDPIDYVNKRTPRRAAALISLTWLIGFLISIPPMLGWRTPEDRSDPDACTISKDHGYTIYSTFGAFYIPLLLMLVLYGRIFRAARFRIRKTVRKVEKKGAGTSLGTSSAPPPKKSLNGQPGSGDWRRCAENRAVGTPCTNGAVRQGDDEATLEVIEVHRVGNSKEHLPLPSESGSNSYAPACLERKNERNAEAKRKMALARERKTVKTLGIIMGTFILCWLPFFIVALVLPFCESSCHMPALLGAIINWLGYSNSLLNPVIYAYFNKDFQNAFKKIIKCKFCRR
# [9] = target: 5-hydroxytryptamine receptor 7 (Homo sapiens, UniProt P34969); assay: Displacement of [3H]5-CT form human cloned 5HT7 receptor expressed in human HEK293 cells by liquid scintillation counter; assay type: cell-based; in short: as §1
# [10] = target: 5-hydroxytryptamine receptor 6 (Homo sapiens, UniProt P50406); assay: Displacement of [3H]-LSD from human full length cloned 5HT6 receptor expressed in human HEK293 cells by liquid scintillation counter; assay type: cell-based; in short: as §1
# Mus musculus [11] = assay: […] activity in ip dosed Swiss albino mouse assessed as inhibition of DOI-induced head twitches administered 20 mins before DOI challenge measured for 20 mins; assay type: functional; conditions: for ED50: read-out: ID50 (the source's name)
# [12] = Selectivity ratio of compound Ki for rat hippocampus 5-HT1A receptor to human 5HT7 receptor; assay type: tissue-based
# In short: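 Ratio of Ki values from competition binding: rat hippocampus 5-HT1A with [3H]-8-OH-DPAT versus human 5-HT7 in HEK293 with [3H]-5-CT; Ki by Cheng–Prusoff from 7–9 concentrations in triplicate.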
# Mus musculus [13] = assay: Antipsychotic activity in CD1 mouse assessed as reduction in spontaneous locomotor activity measuring number of crossings at 0.5 to 1 mg/kg every 5 mins for 1 hr; assay type: functional, organism-based
# In short: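 Male CD-1 mice; compound or reference ip 30 min before test plus vehicle. After 30 min habituation in individual cages, crossings counted over 1 h, recorded every 5 min; mean ± SEM; one-way ANOVA, Bonferroni.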
# Mus musculus [14] = organism: Mus musculus; assay: Antipsychotic activity in CD1 mouse assessed as inhibition of MK-801-induced hyperactivity measuring number of crossings measured every 5 mins for 1 hr; assay type: functional, organism-based
# In short: (§2)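 Male CD-1 mice, one per cage, habituated 30 min; photobeam crossings (ambulation) then counted over 1 h, logged every 5 min. Drugs suspended in 1% aqueous Tween 80 and given ip at 10 ml/kg, 30 min before test. For hyperactivity, MK-801 (0.2 mg/kg, in distilled water) was given ip 15 min before test. 5–10 mice/dose; mean ± SEM, one-way ANOVA with Bonferroni test.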
# [15] = target: T2, D(4) dopamine receptor (Homo sapiens) (UniProt P21917); assay: Displacement of [3H]-methylspiperone from human cloned dopamine D4 receptor expressed in HEK293 cells at 10 '-6 M by liquid scintillation counter; assay type: cell-based
# T2 sequence (whole entry): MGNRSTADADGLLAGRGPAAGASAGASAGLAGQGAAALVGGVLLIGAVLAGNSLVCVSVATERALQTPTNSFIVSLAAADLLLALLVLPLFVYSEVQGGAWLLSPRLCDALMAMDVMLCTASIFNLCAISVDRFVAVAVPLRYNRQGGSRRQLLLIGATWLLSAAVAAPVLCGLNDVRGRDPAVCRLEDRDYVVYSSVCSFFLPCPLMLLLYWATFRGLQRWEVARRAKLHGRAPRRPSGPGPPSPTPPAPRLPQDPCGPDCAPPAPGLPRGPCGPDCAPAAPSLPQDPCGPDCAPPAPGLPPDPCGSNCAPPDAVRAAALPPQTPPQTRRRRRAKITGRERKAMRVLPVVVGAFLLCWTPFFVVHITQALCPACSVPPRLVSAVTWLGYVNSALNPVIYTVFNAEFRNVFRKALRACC
# [16] = target: T2, D(4) dopamine receptor (Homo sapiens); assay: Displacement of [3H]-methylspiperone from human cloned dopamine D4 receptor expressed in HEK293 cells at 10 '-7 M by liquid scintillation counter; assay type: cell-based
# [17] = target: D(3) dopamine receptor (Homo sapiens) (UniProt P35462); assay: Displacement of [3H]-methylspiperone from human cloned dopamine D3 receptor expressed in HEK293 cells at 10 '-6 M by liquid scintillation counter; assay type: cell-based
# [18] = target: D(3) dopamine receptor (Homo sapiens) (UniProt P35462); assay: Displacement of [3H]-methylspiperone from human cloned dopamine D3 receptor expressed in HEK293 cells at 10 '-7 M by liquid scintillation counter; assay type: cell-based
# Mus musculus [19] = assay: Antidepressant activity in Swiss albino mouse assessed as reduction in immobility time at 20 mg/kg measured for 4 mins by forced swim test; assay type: functional; set-up: scale not given: the % may be the effect or the level left
# In short: (§3)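 Porsolt forced swim in male Swiss albino mice. Drugs ip (10 ml/kg; 1% Tween 80 suspension, imipramine in water) 30 min before. Cylinder 25 cm high, 10 cm diameter, 6 cm water at 23–25 °C, 6 min session; immobility scored over final 4 min. 5–10 mice/dose; one-way ANOVA with Bonferroni.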
# Mus musculus [20] = assay: Antidepressant activity in Swiss albino mouse assessed as reduction in immobility time at 10 mg/kg measured for 4 mins by forced swim test; assay type: functional; set-up: scale not given: the % may be the effect or the level left; in short: as §3
# Mus musculus [21] = assay: Antipsychotic activity in CD1 mouse assessed as reduction in spontaneous locomotor activity measuring number of crossings at 1.25 to 5 mg/kg every 5 mins for 1 hr; assay type: functional, organism-based; in short: as §2
# Mus musculus [22] = assay: Antidepressant activity in mouse assessed as spontaneous locomotor activity 10 to 30 mg/kg; assay type: functional, organism-based
# In short: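 Swiss albino mice given the forced swim doses ip 30 min before; placed individually in cages and channel crossings counted from 2 to 6 min with a multichannel activity monitor, matching the swim test observation period.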
# Mus musculus [23] = assay: […] activity in Swiss albino mouse assessed as inhibition of apomorphine-induced climbing behavior administered 10 mins before apomorphine challenge measured for 2 mins; assay type: functional
# In short: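 Male Swiss albino mice; compounds ip in 1% Tween 80 suspension, 10 min before apomorphine 3 mg/kg. Climbing time (2–4 paws on bar wall) recorded for 2 min starting 20 min after apomorphine.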
# D(2) dopamine receptor = D(2) dopamine receptor (Rattus norvegicus, UniProt P61169); assay: Displacement of [3H]-spiperone from rat striatum dopamine D2 receptor by liquid scintillation counter; in short: as §1
# Sequence of D(2) dopamine receptor (P61169 whole entry): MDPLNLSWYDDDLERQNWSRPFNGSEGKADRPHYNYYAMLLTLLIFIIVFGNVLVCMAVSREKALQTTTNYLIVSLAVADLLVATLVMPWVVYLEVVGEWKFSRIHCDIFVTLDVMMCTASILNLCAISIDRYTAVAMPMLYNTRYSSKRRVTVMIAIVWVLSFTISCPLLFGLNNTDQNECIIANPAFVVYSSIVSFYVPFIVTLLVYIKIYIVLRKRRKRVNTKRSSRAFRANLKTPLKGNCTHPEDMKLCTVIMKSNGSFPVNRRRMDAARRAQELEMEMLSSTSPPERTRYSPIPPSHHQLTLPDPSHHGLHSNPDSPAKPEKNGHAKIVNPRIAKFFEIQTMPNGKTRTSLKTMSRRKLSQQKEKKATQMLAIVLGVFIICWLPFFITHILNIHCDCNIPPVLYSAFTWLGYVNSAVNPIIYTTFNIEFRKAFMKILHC
# Sequence of 5-hydroxytryptamine receptor 2A (P14842 whole entry): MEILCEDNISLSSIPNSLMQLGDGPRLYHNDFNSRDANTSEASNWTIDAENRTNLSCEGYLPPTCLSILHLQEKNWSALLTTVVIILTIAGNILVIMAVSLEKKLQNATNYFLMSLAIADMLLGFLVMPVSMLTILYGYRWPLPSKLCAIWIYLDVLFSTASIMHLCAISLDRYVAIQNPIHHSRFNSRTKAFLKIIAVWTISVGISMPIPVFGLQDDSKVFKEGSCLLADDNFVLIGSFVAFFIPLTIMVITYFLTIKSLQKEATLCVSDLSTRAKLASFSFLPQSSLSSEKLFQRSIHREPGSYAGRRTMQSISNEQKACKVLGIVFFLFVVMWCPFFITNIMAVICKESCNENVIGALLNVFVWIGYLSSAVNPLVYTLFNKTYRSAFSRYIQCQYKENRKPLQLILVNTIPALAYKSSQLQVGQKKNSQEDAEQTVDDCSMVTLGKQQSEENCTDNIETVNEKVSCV
# Sequence of D(3) dopamine receptor (Homo sapiens) (P35462 whole entry): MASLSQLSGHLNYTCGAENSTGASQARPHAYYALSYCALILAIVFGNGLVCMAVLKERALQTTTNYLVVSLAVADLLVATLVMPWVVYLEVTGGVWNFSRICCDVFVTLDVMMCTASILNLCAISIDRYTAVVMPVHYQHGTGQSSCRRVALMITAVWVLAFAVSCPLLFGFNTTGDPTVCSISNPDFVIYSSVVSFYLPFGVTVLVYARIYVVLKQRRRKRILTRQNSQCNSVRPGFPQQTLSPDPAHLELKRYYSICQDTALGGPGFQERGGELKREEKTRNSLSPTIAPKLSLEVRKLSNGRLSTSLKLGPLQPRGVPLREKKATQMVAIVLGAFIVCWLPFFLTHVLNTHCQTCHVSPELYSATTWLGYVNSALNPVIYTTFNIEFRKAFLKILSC
# Sequence of 5-hydroxytryptamine receptor 7 (P34969 whole entry): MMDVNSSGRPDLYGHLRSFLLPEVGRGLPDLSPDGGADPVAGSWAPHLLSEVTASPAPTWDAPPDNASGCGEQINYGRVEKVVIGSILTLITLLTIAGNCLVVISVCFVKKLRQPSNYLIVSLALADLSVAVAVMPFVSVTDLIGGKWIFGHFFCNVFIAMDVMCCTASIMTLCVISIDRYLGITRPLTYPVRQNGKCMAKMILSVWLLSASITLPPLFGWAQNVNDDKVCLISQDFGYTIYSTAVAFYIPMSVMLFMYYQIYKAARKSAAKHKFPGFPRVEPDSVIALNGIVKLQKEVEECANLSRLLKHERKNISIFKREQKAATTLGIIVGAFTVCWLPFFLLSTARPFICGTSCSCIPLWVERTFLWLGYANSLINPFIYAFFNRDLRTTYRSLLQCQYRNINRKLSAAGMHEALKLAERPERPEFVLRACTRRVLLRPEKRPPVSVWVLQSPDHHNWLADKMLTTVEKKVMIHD
# Sequence of 5-hydroxytryptamine receptor 6 (P50406 whole entry): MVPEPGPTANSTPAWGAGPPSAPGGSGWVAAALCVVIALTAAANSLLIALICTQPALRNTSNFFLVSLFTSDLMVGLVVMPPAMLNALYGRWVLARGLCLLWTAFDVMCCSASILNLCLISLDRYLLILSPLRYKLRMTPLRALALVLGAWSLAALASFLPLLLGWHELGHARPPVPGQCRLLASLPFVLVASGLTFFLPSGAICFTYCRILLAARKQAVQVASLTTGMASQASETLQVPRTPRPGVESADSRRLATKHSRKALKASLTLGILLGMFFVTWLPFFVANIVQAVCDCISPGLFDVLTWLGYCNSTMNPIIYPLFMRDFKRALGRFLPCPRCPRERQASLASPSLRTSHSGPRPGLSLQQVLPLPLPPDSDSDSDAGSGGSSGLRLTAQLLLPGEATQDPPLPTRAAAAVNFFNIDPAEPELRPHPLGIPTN
structure (smiles),measurement,setting,value
O=S(=O)(NCCCN1CCN(c2cccc(Cl)c2)CC1)c1cnc2ccccc2c1,Ki,[1],0.206 µM
CN1C(=O)CN=C(c2ccccc2)c2cc(Cl)ccc21 [DIAZEPAM],Activity,Rattus norvegicus [2],35.4%
same,Activity,Rattus norvegicus [3],46.6%
same,Activity,Rattus norvegicus [4],63.7%
same,Activity,Rattus norvegicus [5],21.8%
same,Activity,Rattus norvegicus [6],28.5%
same,Activity,Rattus norvegicus [7],29.7%
O=S(=O)(c1ccc2cccnc2c1)N1CCC(CN2CCN(c3ccc(Cl)cc3)CC2)CC1,Ki,[8],0.338 µM
same,Ki,[1],0.761 µM
O=S(=O)(NCCCCN1CCN(c2ccc(Cl)cc2)CC1)c1ccc2cccnc2c1,Ki,[9],0.381 µM
same,Ki,[10],1.73 µM
same,Ki,[8],0.868 µM
same,Ki,[1],0.063 µM
O=S(=O)(NCCCCN1CCN(c2cccc(Cl)c2)CC1)c1cccc2cccnc12,Ki,[9],0.025 µM
same,Ki,[10],3.76 µM
same,Ki,[8],0.074 µM
same,Ki,[1],0.152 µM
O=S(=O)(c1cnc2ccccc2c1)N1CCC(CN2CCN(c3ccc(Cl)cc3)CC2)CC1,Ki,[8],0.462 µM
same,Ki,[1],6 µM
O=C(c1ccc(F)cc1)C1CCN(CCn2c(=O)[nH]c3ccccc3c2=O)CC1 [KETANSERIN],ED50,Mus musculus [11],0.12 mg/kg
O=S(=O)(NCCCCCN1CCN(c2ccc(Cl)cc2)CC1)c1cnc2ccccc2c1,Ki,[8],5.8 µM
same,Ki,[1],0.114 µM
O=S(=O)(NCCCCN1CCN(c2cccc(Cl)c2)CC1)c1cccc2ccccc12,Ratio Ki,[12],10
same,Ki,[9],0.036 µM
same,Ki,[10],0.127 µM
same,Ki,[8],0.397 µM
same,Ki,[1],0.268 µM
O=S(=O)(NCCCCN1CCN(c2cccc(Cl)c2)CC1)c1ccc2ccccc2c1,Ki,[8],0.497 µM
same,Ki,[1],0.022 µM
O=S(=O)(NCCCCN1CCN(c2cccc(Cl)c2)CC1)c1ccc2ncccc2c1,Ki,[1],0.042 µM
O=S(=O)(NCCCCN1CCN(c2ccc(Cl)cc2)CC1)c1cncc2ccccc12,Ki,[8],1 µM
same,Ki,[1],0.211 µM
O=S(=O)(NCCCN1CCN(c2ccc(Cl)cc2)CC1)c1cncc2ccccc12,Ki,[8],0.888 µM
O=C(CCCN1CCC(O)(c2ccc(Cl)cc2)CC1)c1ccc(F)cc1,Activity,Mus musculus [13],Active
same,inhibition,Mus musculus [14],Dose-dependent effect
O=S(=O)(NCCCCN1CCN(c2ccc(Cl)cc2)CC1)c1cnc2ccccc2c1,inhibition,[15],78%
same,inhibition,[16],37%
same,inhibition,[17],82%
same,inhibition,[18],46%
same,Ki,[8],0.771 µM
same,Ki,[1],0.056 µM
O=S(=O)(NCCCCN1CCN(c2ccc(Cl)cc2)CC1)c1ccc2ncccc2c1,Ki,[8],2.03 µM
same,Ki,[1],0.044 µM
O=S(=O)(NCCCCN1CCN(c2cccc(Cl)c2)CC1)c1cnc2ccccc2c1,inhibition,[16],30%
same,inhibition,[17],94%
same,inhibition,[18],70%
same,Ki,[1],0.022 µM
CN(C)CCCN1c2ccccc2CCc2ccccc21.Cl [IMIPRAMINE HYDROCHLORIDE],Activity,Mus musculus [19],52%
same,Activity,Mus musculus [20],26.5%
CN1CCN(C2=Nc3cc(Cl)ccc3Nc3ccccc32)CC1,Activity,Mus musculus [21],Active
same,inhibition,Mus musculus [14],Dose-dependent effect
Cl.O=S(=O)(c1cnc2ccccc2c1)N1CCC(CCN2CCN(c3ccc(Cl)cc3)CC2)CC1,Activity,Mus musculus [22],inactive
same,inhibition,Mus musculus [23],Dose-dependent effect
same,ED50,Mus musculus [23]; read-out: ID50 (the source's name),25 mg/kg
same,inhibition,Mus musculus [11],Dose-dependent effect
same,ED50,Mus musculus [11],5.12 mg/kg
same,inhibition,[15],90%
same,inhibition,[16],63%
same,inhibition,[17],90%
same,inhibition,[18],52%
same,Ki,D(2) dopamine receptor,0.056 µM
same,Ratio Ki,[12],207
same,Ki,[9],0.04 µM
same,Ki,[10],24.8 µM
same,Ki,[8],8.3 µM
same,Ki,[1],0.031 µM
